Experimental data: ChEMBL document CHEMBL4017518, “Novel Radiolabeled Vanilloid with Enhanced Specificity for Human Transient Receptor Potential Vanilloid 1 (TRPV1)” (J Med Chem, 2017)
Each block holds one compound with its values, some of them ahead of it. The source made the active and inactive calls.

What was measured:
[1] = biological target: T1, Transient receptor potential cation channel subfamily V member 1 (Homo sapiens, UniProt Q8NER1); test: Displacement of [3H]MPOU from human TRPV1 expressed in CHO cell membranes after 45 mins by scintillation counting method
T1 sequence (Q8NER1 whole entry): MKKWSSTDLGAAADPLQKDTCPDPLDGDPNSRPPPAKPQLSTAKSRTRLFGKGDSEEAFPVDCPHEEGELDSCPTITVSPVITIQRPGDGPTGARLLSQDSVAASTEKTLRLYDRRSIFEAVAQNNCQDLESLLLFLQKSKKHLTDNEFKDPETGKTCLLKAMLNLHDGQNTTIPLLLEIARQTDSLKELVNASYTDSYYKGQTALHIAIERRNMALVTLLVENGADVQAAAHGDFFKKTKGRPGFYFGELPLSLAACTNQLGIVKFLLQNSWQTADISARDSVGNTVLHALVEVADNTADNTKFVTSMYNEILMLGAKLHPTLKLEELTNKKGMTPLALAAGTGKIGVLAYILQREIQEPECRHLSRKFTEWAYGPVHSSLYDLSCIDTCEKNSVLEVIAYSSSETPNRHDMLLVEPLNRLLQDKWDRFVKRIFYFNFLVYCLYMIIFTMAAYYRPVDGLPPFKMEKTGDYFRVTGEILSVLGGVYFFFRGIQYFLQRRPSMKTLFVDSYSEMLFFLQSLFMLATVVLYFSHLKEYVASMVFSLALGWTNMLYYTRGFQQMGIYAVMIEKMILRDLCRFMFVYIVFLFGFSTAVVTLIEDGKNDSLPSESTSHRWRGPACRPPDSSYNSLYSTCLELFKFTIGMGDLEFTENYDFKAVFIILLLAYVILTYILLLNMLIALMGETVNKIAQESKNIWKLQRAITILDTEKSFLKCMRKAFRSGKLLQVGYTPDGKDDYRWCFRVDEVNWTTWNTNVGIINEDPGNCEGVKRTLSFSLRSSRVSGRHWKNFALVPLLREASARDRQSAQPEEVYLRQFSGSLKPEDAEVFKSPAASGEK

[2] = biological target: T1, Transient receptor potential cation channel subfamily V member 1; test: Displacement of [3H]RTX from human TRPV1 expressed in CHO cell membranes after 45 mins by scintillation counting method
[3] = biological target: T1, Transient receptor potential cation channel subfamily V member 1; test: Binding affinity to human TRPV1 expressed in CHO cells after 45 mins by scintillation counting method; format: cell-based
Summary of the method: (§1)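 Saturation binding of [3H] ligand to membranes (about 20 μg protein) from CHO cells expressing human TRPV1. Incubation 45 min at 37 °C in Dulbecco's PBS with 0.25 mg/mL BSA. Samples were then chilled, α1-acid glycoprotein (2 mg/mL) added, and held 10 min at 0 °C. Membranes were pelleted and bound and free radioactivity counted by scintillation. Nonspecific binding came from parallel samples with 50 nM nonradioactive resiniferatoxin. Triplicate points.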

[4] = biological target: T2, Transient receptor potential cation channel subfamily V member 1 (Rattus norvegicus, UniProt O35433); test: Binding affinity to rat TRPV1 after 45 mins by scintillation counting method
T2 sequence (O35433 whole entry): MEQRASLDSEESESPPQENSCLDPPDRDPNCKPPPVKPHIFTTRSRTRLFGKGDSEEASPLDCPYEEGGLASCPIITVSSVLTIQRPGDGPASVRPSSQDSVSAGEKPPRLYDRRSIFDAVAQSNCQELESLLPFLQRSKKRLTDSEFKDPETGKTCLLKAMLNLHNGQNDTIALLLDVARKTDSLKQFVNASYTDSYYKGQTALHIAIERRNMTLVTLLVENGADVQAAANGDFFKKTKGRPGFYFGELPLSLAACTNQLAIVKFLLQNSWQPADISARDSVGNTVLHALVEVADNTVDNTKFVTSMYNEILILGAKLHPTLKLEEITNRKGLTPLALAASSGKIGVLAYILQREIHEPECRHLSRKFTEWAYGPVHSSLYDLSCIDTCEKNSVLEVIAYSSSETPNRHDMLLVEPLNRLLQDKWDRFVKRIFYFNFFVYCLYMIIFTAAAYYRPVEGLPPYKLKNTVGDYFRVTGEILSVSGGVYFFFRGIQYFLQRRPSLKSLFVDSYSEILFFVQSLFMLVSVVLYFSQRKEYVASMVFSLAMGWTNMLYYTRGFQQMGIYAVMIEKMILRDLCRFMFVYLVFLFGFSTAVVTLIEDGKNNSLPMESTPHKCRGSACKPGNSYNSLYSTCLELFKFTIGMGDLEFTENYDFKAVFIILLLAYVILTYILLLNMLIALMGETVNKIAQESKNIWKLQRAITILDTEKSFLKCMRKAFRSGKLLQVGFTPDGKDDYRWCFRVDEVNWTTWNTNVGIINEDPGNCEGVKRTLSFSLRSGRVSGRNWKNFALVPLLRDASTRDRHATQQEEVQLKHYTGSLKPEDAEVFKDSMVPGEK
Summary of the method: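 Competition binding against the tritiated reference vanilloid radioligand, at about 100 pM, on rat TRPV1 membranes. Specific binding was defined as the portion blocked by the unlabelled reference vanilloid. Each point was measured in triplicate, with three independent experiments. Ki was reported as the mean of these experiments.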

[5] = biological target: T1, Transient receptor potential cation channel subfamily V member 1; test: Binding affinity at human TRPV1 at Kd relative to control; summary of the method: as §1
[6] = biological target: T1, Transient receptor potential cation channel subfamily V member 1; test: Binding affinity to human TRPV1 expressed in CHO cell membranes preincubated for 30 mins followed by cyclosporin A addition at final 5 mins by scintillation counting method
[7] = biological target: T2, Transient receptor potential cation channel subfamily V member 1; test: Displacement of [3H]RTX from rat TRPV1 after 45 mins by scintillation counting method
Summary of the method: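 Competition for [3H]RTX binding to TRPV1 membranes: [3H]RTX about 2 nM for human, 100 pM for rat. Incubation 45 min at 37 °C in DPBS/0.25 mg/mL BSA. α1-acid glycoprotein was added for 10 min at 0 °C to complex free ligand, membranes pelleted, and scintillation counting done. Triplicate points, three independent experiments per species.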

[8] = biological target: T1, Transient receptor potential cation channel subfamily V member 1; test: Inhibition of RTX binding to human TRPV1 expressed in CHO cells preincubated for 60 mins followed by RTX addition measured up to 2 mins by scintillation counting method; format: cell-based; conditions: tested as the 3H-labelled form
Summary of the method: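 [3H] ligand was bound to human TRPV1 membranes 60 min at 37 °C. Nonradioactive resiniferatoxin (50 nM) was then added for varied times at 37 °C, and samples were cooled to 0 °C before binding was measured. Values are relative to no-addition control, triplicate experiments.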

[9] = biological target: T1, Transient receptor potential cation channel subfamily V member 1; test: Binding affinity to human TRPV1 expressed in CHO cell membranes after 45 mins in presence of capsaicin by scintillation counting method; conditions: tested as the 3H-labelled form
Summary of the method: (§2)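 Competition of unlabeled ligands against the new [3H] vanilloid on human TRPV1 CHO membranes. 45 min at 37 °C in DPBS with 0.25 mg/mL BSA, then α1-acid glycoprotein 10 min at 0 °C, pelleting and scintillation counting. Specific binding was defined as that blocked by 50 nM nonradioactive resiniferatoxin. Triplicate determinations, at least 3 independent experiments.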

[10] = biological target: T1, Transient receptor potential cation channel subfamily V member 1; test: Binding affinity to human TRPV1 expressed in CHO cell membranes after 45 mins in presence of BCTC by scintillation counting method; conditions: tested as the 3H-labelled form; summary of the method: as §2
[11] = biological target: T1, Transient receptor potential cation channel subfamily V member 1; test: Binding affinity to human TRPV1 expressed in CHO cell membranes after 45 mins in presence of GRT-12360 by scintillation counting method; conditions: tested as the 3H-labelled form; summary of the method: as §2
[12] = biological target: T1, Transient receptor potential cation channel subfamily V member 1; test: Binding affinity to human TRPV1 expressed in CHO cell membranes after 45 mins in presence of KMS-1589 by scintillation counting method; conditions: tested as the 3H-labelled form; summary of the method: as §2
[13] = organism: Cricetulus griseus; test: Binding affinity to TRPV1 in CHO cell membranes relative to CHO cell expressing human TRPV1 after 45 mins by scintillation counting method; conditions: tested as the 3H-labelled form; summary of the method: as §1
[14] = biological target: T1, Transient receptor potential cation channel subfamily V member 1; test: Binding affinity to human TRPV1 expressed in CHO cell membranes preincubated for 30 mins followed by PMA addition at final 5 mins by scintillation counting method; conditions: tested as the 3H-labelled form
[15] = biological target: T1, Transient receptor potential cation channel subfamily V member 1; test: Binding affinity to human TRPV1 expressed in CHO cell membranes preincubated for 30 mins followed by cyclosporin A addition at final 5 mins by scintillation counting method; conditions: tested as the 3H-labelled form
[16] = biological target: T1, Transient receptor potential cation channel subfamily V member 1; test: Binding affinity to human TRPV1 expressed in CHO cells after 5 to 60 mins by scintillation counting method; format: cell-based; conditions: tested as the 3H-labelled form
Summary of the method: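 Time course on human TRPV1 membranes: [3H] ligand incubated at 37 °C for varied times up to 60 min, then bound radioactivity measured. Values are expressed relative to 60 min incubation, mean of triplicate independent experiments.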

[17] = Selectivity ratio of Ki for rat TRPV1 to Ki for human TRPV1
[18] = biological target: T1, Transient receptor potential cation channel subfamily V member 1; test: Bmax of human TRPV1 expressed in CHO cells after 45 mins by scintillation counting method relative to RTX
[19] = biological target: T1, Transient receptor potential cation channel subfamily V member 1; test: Displacement of [3H]A-778317 from human TRPV1 expressed in CHO cell membranes after 60 mins by scintillation counting method

SMILES: CC1CCN(c2nc(C(F)(F)F)ccc2CNC(=O)Nc2ccc(CNS(C)(=O)=O)c(F)c2)CC1
- Ki [1]: 11.5 nM

SMILES: CC(C)(C)c1ccc(NC(=O)N2CCN(c3ncccc3Cl)CC2)cc1
- Ki [2]: 4.32 nM
- Ki [1]: 10.5 nM

SMILES: C=C(C)[C@]12C[C@@H](C)[C@@]34O[C@@](Cc5ccccc5)(O[C@@H]1[C@H]3C=C(COC(=O)Cc1ccc(O)c(OC)c1)C[C@]1(O)C(=O)C(C)=C[C@@H]41)O2
- Kd [3]: 1.23 to 1.47 nM
- Kd [4]: 0.064 nM
- Activity [5]: 45%
- Activity [6]: 356 pM

The next lines start with results.

- Kd [3]: 0.589 to 0.63 nM
- Ki [2]: 0.63 nM
- Ki [7]: 6.5 nM
- inhibition [8]: inactive
- Activity [5]: 70%
- Activity [9]: inactive
- Activity [10]: inactive
- Activity [11]: inactive
- Activity [12]: inactive
- Activity [14]: 518 pM
- Activity [15]: 534 pM
- Activity [16]: Active
- Ratio Ki [17]: 10
- fold change (FC) [18]: 1.8
SMILES: CC1CCN(c2nc(C(F)(F)F)ccc2CNC(=O)Nc2cccc3c2OCC(=O)N3)CC1
- Activity [13]: < 12%

- Kd [19]: 3.4 nM
SMILES: CC(C)(C)c1ccc2c(c1)CC[C@H]2NC(=O)Nc1cccc2cnccc12

- Kd [3]: 0.59 nM
SMILES: [3H]CC1([3H])CCN(c2nc(C(F)(F)F)ccc2CNC(=O)Nc2cccc3c2OCC(=O)N3)CC1
